ChEMBL document CHEMBL1129660, “Studies on 6-aminoquinolones: synthesis and antibacterial evaluation of 6-amino-8-methylquinolones” (J Med Chem, 1996)
Values after ≈ are worked out from the molar mass of the structure shown.

How the values were obtained:
Format in all cases: functional
Escherichia coli [1] = assay: Antibacterial activity tested against Escherichia coli ATCC 8739
Procedure, shortened: (§1)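 MICs (µg/mL) determined by conventional agar dilution against a panel of eight Gram-negative and five Gram-positive reference strains.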

Escherichia coli [2] = assay: Antibacterial activity tested against Escherichia coli ISF 432; procedure, shortened: as §1
Escherichia coli [3] = assay: Inhibitory activity against gyrase supercoiling activity from Escherichia coli
Procedure, shortened: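 Inhibition of DNA gyrase supercoiling activity, by a previously described protocol with slight modifications. IC50 derived by densitometric quantification of the supercoiled DNA peak in an agarose gel.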

Enterobacter cloacae = assay: Antibacterial activity tested against Enterobacter cloacae OMNFI 174
Bacteria = assay: Geometric mean of antibacterial activity (Gram +ve bacteria) of the compound
Procedure, shortened: (§2)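 Geometric means calculated from agar-dilution MICs (µg/mL), taken separately across the five Gram-positive and the eight Gram-negative panel strains.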

[4] = Geometric mean of antibacterial activity (Gram -ve bacteria) of the compound; procedure, shortened: as §2
Klebsiella pneumoniae = assay: Antibacterial activity tested against Klebsiella pneumoniae (Klebsiella pneumoniae) ATCC 10031; procedure, shortened: as §1
Proteus vulgaris = assay: Antibacterial activity tested against Proteus vulgaris CNUR 5; procedure, shortened: as §1
Providencia stuartii = assay: Antibacterial activity tested against Providencia stuartii CNUR 5; procedure, shortened: as §1
Pseudomonas aeruginosa = assay: Antibacterial activity tested against P. ae (Pseudomonas aeruginosa) ATCC 9027; procedure, shortened: as §1
Shigella = assay: Antibacterial activity tested against Shigella enteritidis; procedure, shortened: as §1
Staphylococcus aureus [5] = assay: Antibacterial activity against Staphylococcus aureus ATCC 6538; procedure, shortened: as §1
Staphylococcus aureus [6] = assay: Antibacterial activity against Staphylococcus aureus MPR 5; procedure, shortened: as §1
Enterococcus faecalis [7] = assay: Antibacterial activity tested against Streptococcus faecalis LEP Br; procedure, shortened: as §1
[8] = tested on: Staphylococcus epidermidis; assay: Antibacterial activity tested against Staphylococcus epidermidis CPHL A2; procedure, shortened: as §1
[9] = tested on: Staphylococcus epidermidis; assay: Antibacterial activity tested against Staphylococcus epidermidis HCF Berset C; procedure, shortened: as §1
Enterococcus faecium [10] = assay: Antibacterial activity tested against Enterococcus faecium
Enterococcus faecalis [11] = assay: Antibacterial activity tested against Enterococcus faecalis
Staphylococcus aureus [12] = assay: Antibacterial activity tested against Staphylococcus aureus Methicillin-and Ciprofloxacin resistants; Range is 2-8 ug/mL
Streptococcus pneumoniae = assay: Antibacterial activity tested against Streptococcus pneumoniae; Range is 1-2 ug/mL
Staphylococcus aureus [13] = assay: Antibacterial activity tested against Staphylococcus aureus; Range is 0.06-0.13 ug/mL
Enterococcus faecium [14] = assay: Antibacterial activity tested against Enterococcus faecium; Range is 0.5-2 ug/mL
Enterococcus faecalis [15] = assay: Antibacterial activity tested against Enterococcus faecalis; Range is 0.25-0.5 ug/mL
Staphylococcus aureus [16] = assay: Antibacterial activity tested against Staphylococcus aureus Methicillin-and Ciprofloxacin resistants; Range is 4-8 ug/mL

MIC (Escherichia coli [1]) [µg/mL]	MIC (Escherichia coli [2]) [µg/mL]	MIC (Enterobacter cloacae) [µg/mL]	MIC (Klebsiella pneumoniae) [µg/mL]	MIC (Proteus vulgaris) [µg/mL]	MIC (Providencia stuartii) [µg/mL]	MIC (Shigella) [µg/mL]	MIC (Staphylococcus aureus [5]) [µg/mL]	MIC (Staphylococcus aureus [6]) [µg/mL]	MIC (Enterococcus faecalis [7]) [µg/mL]	MIC [8] [µg/mL]	MIC [9] [µg/mL]	Compound	IC50 (Escherichia coli [3]) [µg/mL]	Geometric mean (Bacteria)	Geometric mean [4]	MIC (Pseudomonas aeruginosa) [µg/mL]	further results
0.03 (≈ 0.0842 µM)	0.03 (≈ 0.0842 µM)	0.125 (≈ 0.351 µM)	0.03 (≈ 0.0842 µM)	4 (≈ 11.2 µM)	2 (≈ 5.61 µM)	0.06 (≈ 0.168 µM)	0.5 (≈ 1.4 µM)	0.5 (≈ 1.4 µM)	4 (≈ 11.2 µM)	1 (≈ 2.81 µM)	1 (≈ 2.81 µM)	Cc1c(N2CCN(C)CC2)c(N)cc2c(=O)c(C(=O)O)cn(C3CC3)c12	3.78 (≈ 10.6 µM)	1	0.205	2 (≈ 5.61 µM)	
0.06 (≈ 0.162 µM)	0.03 (≈ 0.0808 µM)	1 (≈ 2.69 µM)	0.03 (≈ 0.0808 µM)	16 (≈ 43.1 µM)	0.5 (≈ 1.35 µM)	1 (≈ 2.69 µM)	0.06 (≈ 0.162 µM)	0.06 (≈ 0.162 µM)	1 (≈ 2.69 µM)	0.06 (≈ 0.162 µM)	0.125 (≈ 0.337 µM)	Cc1c(N2CC(C)OC(C)C2)c(N)cc2c(=O)c(C(=O)O)cn(C3CC3)c12 (centres undefined)		0.122	0.451	4 (≈ 10.8 µM)	
4 (≈ 10.9 µM)	0.3 (≈ 0.816 µM)	4 (≈ 10.9 µM)	0.03 (≈ 0.0816 µM)	64 (≈ 174 µM)	1 (≈ 2.72 µM)	3 (≈ 8.16 µM)	0.03 (≈ 0.0816 µM)	0.03 (≈ 0.0816 µM)	4 (≈ 10.9 µM)	0.25 (≈ 0.68 µM)	1 (≈ 2.72 µM)	Cc1c(N2CC3CCC2CC3)c(N)cc2c(=O)c(C(=O)O)cn(C3CC3)c12		0.246	2.141	16 (≈ 43.5 µM)	

Further lines, the compound ahead of its results:

Compound	MIC (Escherichia coli [1]) [µg/mL]	MIC (Escherichia coli [2]) [µg/mL]	MIC (Enterobacter cloacae) [µg/mL]	MIC (Klebsiella pneumoniae) [µg/mL]	MIC (Proteus vulgaris) [µg/mL]	MIC (Providencia stuartii) [µg/mL]	MIC (Shigella) [µg/mL]	MIC (Staphylococcus aureus [5]) [µg/mL]	MIC (Staphylococcus aureus [6]) [µg/mL]	MIC (Enterococcus faecalis [7]) [µg/mL]	MIC [8] [µg/mL]	MIC [9] [µg/mL]	IC50 (Escherichia coli [3]) [µg/mL]	Geometric mean (Bacteria)	Geometric mean [4]	MIC (Pseudomonas aeruginosa) [µg/mL]	further results
Cc1c(N2CCSCC2)c(N)cc2c(=O)c(C(=O)O)cn(C3CC3)c12	0.25 (≈ 0.696 µM)	0.03 (≈ 0.0835 µM)	0.25 (≈ 0.696 µM)	0.02 (≈ 0.0556 µM)	32 (≈ 89 µM)	2 (≈ 5.56 µM)	0.125 (≈ 0.348 µM)	0.06 (≈ 0.167 µM)	0.06 (≈ 0.167 µM)	0.5 (≈ 1.39 µM)	0.125 (≈ 0.348 µM)	0.125 (≈ 0.348 µM)	1.42 (≈ 3.95 µM)	0.123	0.362	1 (≈ 2.78 µM)	MIC (Enterococcus faecium [10]): 2 µg/mL (≈ 5.56 µM); MIC (Enterococcus faecalis [11]): 0.5 µg/mL (≈ 1.39 µM); MIC (Staphylococcus aureus [12]): 2 µg/mL (≈ 5.56 µM); MIC (Streptococcus pneumoniae): 1 µg/mL (≈ 2.78 µM); MIC (Staphylococcus aureus [13]): 0.06 µg/mL (≈ 0.167 µM)
Cc1c(N2CCc3ccccc3C2)c(F)cc2c(=O)c(C(=O)O)cn(C3CC3)c12	0.06 (≈ 0.153 µM)	0.03 (≈ 0.0764 µM)	4 (≈ 10.2 µM)	0.03 (≈ 0.0764 µM)	4 (≈ 10.2 µM)	2 (≈ 5.1 µM)	0.25 (≈ 0.637 µM)	0.03 (≈ 0.0764 µM)	0.03 (≈ 0.0764 µM)	0.25 (≈ 0.637 µM)	0.03 (≈ 0.0764 µM)	0.03 (≈ 0.0764 µM)	3.14 (≈ 8 µM)	0.046	0.451	4 (≈ 10.2 µM)	
Cc1c(N2CCOCC2)c(N)cc2c(=O)c(C(=O)O)cn(C3CC3)c12	0.03 (≈ 0.0874 µM)	0.03 (≈ 0.0874 µM)	0.125 (≈ 0.364 µM)	0.03 (≈ 0.0874 µM)	8 (≈ 23.3 µM)	0.5 (≈ 1.46 µM)	0.125 (≈ 0.364 µM)	0.125 (≈ 0.364 µM)	0.125 (≈ 0.364 µM)	1 (≈ 2.91 µM)	0.25 (≈ 0.728 µM)	0.125 (≈ 0.364 µM)	5.64 (≈ 16.4 µM)	0.218	0.189	1 (≈ 2.91 µM)	MIC (Enterococcus faecium [14]): 0.5 µg/mL (≈ 1.46 µM); MIC (Enterococcus faecalis [15]): 0.25 µg/mL (≈ 0.728 µM); MIC (Streptococcus pneumoniae): 1 µg/mL (≈ 2.91 µM); MIC (Staphylococcus aureus [13]): 0.06 µg/mL (≈ 0.175 µM); MIC (Staphylococcus aureus [16]): 4 µg/mL (≈ 11.6 µM)
CN1CCN(c2cc3c(cc2N)c(=O)c(C(=O)O)cn3C2CC2)CC1	0.25 (≈ 0.73 µM)	0.03 (≈ 0.0876 µM)	0.25 (≈ 0.73 µM)	0.03 (≈ 0.0876 µM)	64 (≈ 187 µM)	8 (≈ 23.4 µM)	0.25 (≈ 0.73 µM)	2 (≈ 5.84 µM)	2 (≈ 5.84 µM)	32 (≈ 93.5 µM)	2 (≈ 5.84 µM)	4 (≈ 11.7 µM)		4	0.642	4 (≈ 11.7 µM)	
CC1CN(c2cc3c(cc2N)c(=O)c(C(=O)O)cn3C2CC2)CCS1 (centres undefined)	0.03 (≈ 0.0835 µM)	0.03 (≈ 0.0835 µM)	0.5 (≈ 1.39 µM)	0.03 (≈ 0.0835 µM)	128 (≈ 356 µM)	1 (≈ 2.78 µM)	0.5 (≈ 1.39 µM)	0.5 (≈ 1.39 µM)	0.5 (≈ 1.39 µM)	8 (≈ 22.3 µM)	1 (≈ 2.78 µM)	2 (≈ 5.56 µM)		1.32	0.451	2 (≈ 5.56 µM)	
